Reference: ChEMBL document CHEMBL4007509, “Structural Optimizations of Thieno[3,2-b]pyrrole Derivatives for the Development of Metabolically Stable Inhibitors of Chikungunya Virus” (J Med Chem, 2017)

Tests used:
[1] = Cytotoxicity against HEK293T cells assessed as reduction in cell viability after 24 hrs by CellTiter-Glo luminescent assay; type: cell-based, HEK-293T; conditions: human
How it was run: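 HEK 293T cell viability was measured by CellTiter-Glo luminescence after 24 h exposure to serial dilutions. Data were normalized to untreated cells (100%) and reagent background (0%). CC50, the concentration reducing viability by 50%, came from a five-parameter asymmetric fit.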

Chikungunya virus = test: Antiviral activity against full length Gaussia princeps Gluc-tagged Chikungunya virus IMT infected in HEK293T cells assessed as reduction in virus infection after 24 hrs by Gaussia luciferase reporter gene assay; type: functional, cell-based; conditions: HEK-293T
[2] = Selectivity index, ratio of CC50 for HEK293T cells to EC50 for full length Gaussia princeps Gluc-tagged Chikungunya virus IMT; type: toxicity; conditions: human, read-out: Ratio CC50/EC50
[3] = Half life in human liver microsomes; type: ADME, microsome
How it was run: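 Compounds were incubated with human liver microsomes. Half-life = ln(2)/slope, where the slope is ln(% detected) plotted against time, using the mean of at least 3 independent experiments.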

Structure (SMILES) | CC50 at 24 h [1] [µM] | EC50 (Chikungunya virus) [µM] | selectivity ratio [2] | half-life [3] [min]
CCCNC(=O)[C@H]1[C@@H]2CCC[C@H]1CN(C(=O)c1cc3sc(Br)nc3n1Cc1ccc(OC)cc1)C2 | 57.5 | 13.4 | 4.3 | 2.89
CCCNC(=O)[C@H]1CC[C@H](NC(=O)c2cc3sc(Br)cc3n2Cc2ccc(OC)cc2)CC1 | > 100 | 14.3 | > 7 | 3.97
CCCNC(=O)C1CCN(C(=O)c2cc3cc(Br)sc3n2Cc2ccc(OC)cc2)CC1 | > 100 | 13.6 | > 7.3 | 7.61
CCCNC(=O)C1CCN(C(=O)c2cc3sc(C#N)cc3n2Cc2ccc(OC)cc2)CC1 | – | – | – | 11.2
CCCNC(=O)C1CCN(C(=O)c2cc3[nH]ccc3n2Cc2ccc(OC)cc2)CC1 | > 100 | 11.4 | > 8.8 | 23.1
CCCNC(=O)C1CCN(C(=O)c2cc3sccc3n2Cc2ccc(Cl)cc2)CC1 | – | – | – | 10.3
CCCNC(=O)[C@H]1CC[C@@H](NC(=O)c2cc3sc(Br)cc3n2Cc2ccc(OC)cc2)CC1 | > 100 | > 100 | – | –
CCCNC(=O)[C@@H]1CCCN1C(=O)c1cc2sc(Br)cc2n1Cc1ccc(OC)cc1 | 72.4 | 21.2 | 3.4 | 18.2
CCCNC(=O)[C@@H]1C[C@H]2CCC[C@@H](C1)[C@H]2NC(=O)c1cc2sc(Br)cc2n1Cc1ccc(OC)cc1 | > 100 | > 100 | – | –
CCCNC(=O)C1CCN(C(=O)c2cc(Br)cn2Cc2ccc(OC)cc2)CC1 | 55 | 21.4 | 2.6 | 2.17
CCCNC(=O)C1CCN(C(=O)c2cc3sc(C)cc3n2Cc2ccc(OC)cc2)CC1 | – | – | – | 2.69
CCCNC(=O)C1CCN(C(=O)c2cc3[nH]cnc3n2Cc2ccc(OC)cc2)CC1 | > 100 | 42.8 | > 2.3 | 76.2
CCCNC(=O)C1CN(C(=O)c2cc3sc(Br)cc3n2Cc2ccc(OC)cc2)C1 | > 100 | 13.6 | > 7.4 | 7.73
CCCNC(=O)C1CC12CN(C(=O)c1cc3sc(Br)cc3n1Cc1ccc(OC)cc1)C2 (stereo not given) | > 100 | 20.2 | > 5 | 19.5
CCCNC(=O)C1CCN(C(=O)c2ccc(Br)n2Cc2ccc(OC)cc2)CC1 | > 100 | 16.8 | > 6 | 7.32
CCCNC(=O)C1CCN(C(=O)c2cccn2Cc2ccc(OC)cc2)CC1 | > 100 | 25.7 | > 3.9 | 6.71
CCCNC(=O)C1CCN(C(=O)c2cc3sc(Br)cc3n2Cc2ccc(OC)cc2)CC1 | > 100 | 3.1 | > 32 | 2.91
CCCNC(=O)C1CCN(C(=O)c2cc3sccc3n2Cc2ccc(OC)cc2)CC1 | – | 7 | 2.7 | 10.6
CCCCC(=O)C1CCN(C(=O)c2cc3sccc3n2Cc2ccc(OC)cc2)CC1 | – | – | – | 6.3
CCCNC(=O)C1CCN(C(=O)c2cc3sc(-c4ccccc4F)cc3n2Cc2ccc(OC)cc2)CC1 | – | – | – | 35.5
CCCNC(=O)[C@@H]1C[C@H]2CCC[C@@H](C1)[C@@H]2NC(=O)c1cc2scnc2n1Cc1ccc(OC)cc1 | > 25 | 11.4 | > 2.2 | 44.6
CCCNC(=O)C1CCN(C(=O)c2cc3cc(Br)ccc3n2Cc2ccc(OC)cc2)CC1 | > 100 | > 100 | – | 3.94
CCCNC(=O)[C@@H]1[C@@H]2CCC[C@H]1CN(C(=O)c1cc3sc(Br)cc3n1Cc1ccc(OC)cc1)C2 | > 100 | 12.6 | > 7.9 | –
